Experimental data from different studies.
Each line is one published result; the experiments were not run side by side.
Cell line: MDA-MB-231
Read-out: cell growth or viability

| SMILES | test | setting | quantity | result |
| --- | --- | --- | --- | --- |
| CCc1cc(CN2CCc3cc(O)c(OC)cc3C2)cc(CC)c1CC | WST-1 | 96 h | GI50 | 26 µM |
| CCOc1cc(-c2nc3ccccc3[nH]2)ccc1O | MTT | 48 h | IC50 | 48.3 µM |
| N#CC(C(=O)Nc1cccc(C(F)(F)F)c1)=C1Sc2nc3ccc(S(=O)(=O)N4CCCC4)cc3nc2S1 | MTT | 100 µM, 24 h | viability | 12.9% |
| CCc1cc(CN2CCc3cc(OS(N)(=O)=O)c(OC)cc3C2)cc(CC)c1CC | WST-1 | 96 h | GI50 | 5.7 µM |
| CC/C(=C(\c1ccccc1)c1ccc(OCCN(C)C)cc1)c1ccccc1 | ATP luminescence | 72 h | EC90 | 33.4 µM |
| CCCCCCCC(=O)NCC(=O)OC | MTT | 10 µM, 48 h | inhibition | 10% |
| COc1ccc(/C=C\c2cc(OC)c(OC)c(OC)c2)cc1O | imaging | 72 h | CC50 | 0.0037 µM |
| O=C(c1cc(Cc2n[nH]c(=O)c3ccccc23)ccc1F)N1CCN(C(=O)C2CC2)CC1 | ATP luminescence | 7 days | EC50 | ~5 µM |
| CCc1cccc(CN2CCc3cc(OS(N)(=O)=O)c(OC)cc3C2)c1 | WST-1 | 96 h | GI50 | 8 µM |
| Cc1ccc2nc(-c3ccc([N+](=O)[O-])cc3)[nH]c2c1 | MTT | 48 h | IC50 | 17.6 µM |
| COc1cccc2c1C(=O)c1c(O)c3c(c(O)c1C2=O)C[C@@](O)(C(=O)CO)C[C@@H]3O[C@H]1C[C@H](N)[C@H](O)[C@H](C)O1 | MTT | 100 µM, 24 h | viability | 4.1% |
| COc1cccc(-c2nc3ccccc3n2Cc2ccccc2)c1 | MTT |  | IC50 | 43.3 µM |
| C[C@]12CC[C@@H]3c4ccc(O)cc4CC[C@H]3[C@@H]1CC[C@@H]2O | ATP luminescence | 72 h | EC50 | 35.8 µM |
| COc1cc2c(cc1OS(N)(=O)=O)CCN(Cc1cccc([N+](=O)[O-])c1)C2 | WST-1 | 96 h | GI50 | 1.91 µM |
| C=CCn1c(-c2ccc(OC)c(OC)c2)nc2ccccc21 | MTT |  | IC50 | 31.2 µM |
| COc1cc2c(cc1OS(N)(=O)=O)CCN(Cc1cccc(OS(N)(=O)=O)c1)C2 | WST-1 | 96 h | GI50 | 34.9 µM |
| Cc1ccc2nc(-c3ccc(F)cc3)[nH]c2c1 | MTT | 48 h | IC50 | > 100 µM |
| O=C1CCCCC1=C1Sc2nc3ccc(S(=O)(=O)N4CCCC4)cc3nc2S1 | MTT | 3.125 µM, 24 h | viability | 69.8% |
| COc1cc(OC)c(CN2CCc3cc(OS(N)(=O)=O)c(OC)cc3C2)c(OC)c1 | WST-1 | 96 h | GI50 | > 100 µM |
| c1ccc2[nH]c(-c3ccncc3)nc2c1 | MTT | 48 h | IC50 | > 100 µM |
| CCOC(=O)C(C(C)=O)=C1Sc2nc3ccc(S(=O)(=O)N4CCCC4)cc3nc2S1 | MTT | 50 µM, 24 h | viability | 8.1% |
| COc1cc2c(cc1OS(N)(=O)=O)CCN(Cc1cccc(C(C)=O)c1)C2 | WST-1 | 96 h | GI50 | 0.983 µM |
| CC(=O)O[C@H]1C(=O)[C@@]2(C)[C@H]([C@H](OC(=O)c3ccccc3)[C@]3(O)C[C@H](OC(=O)[C@H](O)[C@@H](NC(=O)c4ccccc4)c4ccccc4)C(C)=C1C3(C)C)[C@]1(OC(C)=O)CO[C@@H]1C[C@@H]2O | MTT |  | IC50 | 1.38 µM |
| COc1cc2c(cc1O)CCN(Cc1cccc(NC(C)=O)c1)C2 | WST-1 | 96 h | GI50 | > 100 µM |
| CCOc1cc(CN2CCc3cc(O)c(OC)cc3C2)cc(OCC)c1OCC | WST-1 | 96 h | GI50 | > 100 µM |
| COc1cc2c(cc1O)CCN(Cc1cccc(OC(C)C)c1)C2 | WST-1 | 96 h | GI50 | 86 µM |
| C[C@]12CCCN1CC1=NNC(=O)c3cc(F)cc4[nH]c2c1c34 | ATP luminescence | 7 days | EC50 | ~9 µM |
| COc1cc2c(cc1OS(N)(=O)=O)CCN(Cc1cccc(O)c1)C2 | WST-1 | 96 h | GI50 | 41 µM |
| O=[N+]([O-])c1ccc(-c2nc3ccccc3n2Cc2ccccc2)cc1 | MTT |  | IC50 | 8.32 µM |
